Measurements taken from ChEMBL document CHEMBL1140345, “Conformational constraint in oxazolidinone antibacterials. Synthesis and structure-activity studies of (azabicyclo[3.1.0]hexylphenyl)oxazolidinones” (2005).
Converted amounts (≈) assume the structure as drawn.

Assays:
[1] = system: Staphylococcus epidermidis; assay: Minimum inhibitory concentration against methicillin-resistant Staphylococcus epidermidis UC12084
Escherichia coli [2] = assay: Minimum inhibitory concentration against Escherichia coli UC6674; format: functional
In short: (§1)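 Broth microdilution MIC following the NCCLS M7-A4 approved standard for dilution susceptibility testing of aerobically growing bacteria. The method is taken as accurate to within one dilution.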

Haemophilus influenzae [3] = assay: Minimum inhibitory concentration against ampicillin-reisitant Haemophilus influenzae UC30063; Range is 8-16 ug/mL; format: functional
In short: (§2)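 MIC determined by standard broth microdilution following the NCCLS M7-A4 approved standard for dilution susceptibility testing of aerobically growing bacteria.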

Moraxella catarrhalis = assay: Minimum inhibitory concentration Moraxella catarrhalis; format: functional
In short: as §1

Staphylococcus aureus [4] = assay: Minimum inhibitory concentration against methicillin, ciprofloxacin, rifampin, imipenem-resistant Staphylococcus aureus UC12673; format: functional
In short: as §2

Haemophilus influenzae [5] = assay: Minimum inhibitory concentration against ampicillin-reisitant Haemophilus influenzae UC30063; format: functional
In short: as §1

Streptococcus pneumoniae = assay: Minimum inhibitory concentration against penicillin-susceptible Streptococcus pneumoniae UC9912; format: functional; details: Streptococcus pneumoniae; read-out: MIC
In short: as §1

Staphylococcus aureus [6] = assay: Minimum inhibitory concentration against methicillin-susceptible Staphylococcus aureus UC9213; format: functional
In short: as §2

Enterococcus faecalis [7] = assay: Minimum inhibitory concentration against Enterococcus faecalis UC9217; format: functional
In short: as §1

Enterococcus faecalis [8] = assay: Minimum inhibitory concentration against Enterococcus faecalis UC9217; Range is from 2-4 ug/mL; format: functional
In short: as §1

[9] = system: Staphylococcus epidermidis; assay: Minimum inhibitory concentration against methicillin-resistant Staphylococcus epidermidis UC12084; Range is from 1-2 ug/mL
[10] = system: Staphylococcus epidermidis; assay: Minimum inhibitory concentration against methicillin-resistant Staphylococcus epidermidis UC12084; Range is 0.5-1 ug/mL
Staphylococcus aureus [11] = assay: Minimum inhibitory concentration against methicillin-susceptible Staphylococcus aureus UC9213; Range is 2-4 ug/mL; format: functional
In short: as §2

[12] = system: Staphylococcus epidermidis; assay: Minimum inhibitory concentration against methicillin-resistant Staphylococcus epidermidis UC12084; Range is 0.5-1 ug/mL; remark: listed apart in the source
Enterococcus faecalis [13] = assay: Minimum inhibitory concentration against Enterococcus faecalis UC9217; Range is 1-2 ug/mL; format: functional
In short: as §1

Escherichia coli [14] = assay: Minimum inhibitory concentration against Escherichia coli UC6674; Range is 16-32 ug/mL; format: functional
In short: as §1

Staphylococcus aureus [15] = assay: Minimum inhibitory concentration against methicillin, ciprofloxacin, rifampin, imipenem-resistant Staphylococcus aureus UC12673; Range is 2-4 ug/mL; format: functional
In short: as §2

[16] = Haemophilus influenzae, read-out: MIC

| SMILES | MIC [1] | MIC (Escherichia coli [2]) | MIC (Haemophilus influenzae [3]) | MIC (Moraxella catarrhalis) | MIC (Staphylococcus aureus [4]) | MIC (Haemophilus influenzae [5]; [16]) | MIC (Streptococcus pneumoniae) | MIC (Staphylococcus aureus [6]) | MIC (Enterococcus faecalis [7]) | MIC (Enterococcus faecalis [8]) | MIC [9] | MIC [10] | MIC (Staphylococcus aureus [11]) | MIC [12] | MIC (Haemophilus influenzae [5]) | MIC (Enterococcus faecalis [13]) | MIC (Escherichia coli [14]) | MIC (Staphylococcus aureus [15]) |
| --- | --- | --- | --- | --- | --- | --- | --- | --- | --- | --- | --- | --- | --- | --- | --- | --- | --- | --- |
| CC(=O)NC[C@H]1CN(c2ccc(N3CCOCC3)c(F)c2)C(=O)O1 [LINEZOLID] | 1 µg/mL (≈ 2.96 µM) | > 64 µg/mL | 16 µg/mL (≈ 47.4 µM) | 4 µg/mL (≈ 11.9 µM) |  |  |  |  |  |  |  |  |  |  |  |  |  |  |
| CC(=O)NC[C@H]1CN(c2cc(F)c(N3C[C@@H]4[C@H](C3)[C@H]4NC(=O)CO)c(F)c2)C(=O)O1 | 4 µg/mL (≈ 9.42 µM) | > 64 µg/mL |  |  | 16 µg/mL (≈ 37.7 µM) | 64 µg/mL (≈ 151 µM) | 2 µg/mL (≈ 4.71 µM) | 16 µg/mL (≈ 37.7 µM) | 8 µg/mL (≈ 18.8 µM) |  |  |  |  |  |  |  |  |  |
| CNC(=O)[C@H]1[C@@H]2CN(c3c(F)cc(N4C[C@H](CNC(C)=O)OC4=O)cc3F)C[C@@H]21 | 1 µg/mL (≈ 2.45 µM) | > 64 µg/mL |  |  | 2 µg/mL (≈ 4.9 µM) | 16 µg/mL (≈ 39.2 µM) | 0.5 µg/mL (≈ 1.22 µM) | 2 µg/mL (≈ 4.9 µM) | 1 µg/mL (≈ 2.45 µM) |  |  |  |  |  |  |  |  |  |
| CC(=O)NC[C@H]1CN(c2cc(F)c(N3C[C@@H]4[C@H](C3)[C@H]4NC(C)=O)c(F)c2)C(=O)O1 |  | > 64 µg/mL |  |  | 4 µg/mL (≈ 9.79 µM) | 64 µg/mL (≈ 157 µM) | 1 µg/mL (≈ 2.45 µM) | 4 µg/mL (≈ 9.79 µM) |  | 4 µg/mL (≈ 9.79 µM) | 2 µg/mL (≈ 4.9 µM) |  |  |  |  |  |  |  |
| CC(=O)NC[C@H]1CN(c2ccc(N3C[C@@H]4[C@@H](N)[C@@H]4C3)c(F)c2)C(=O)O1 |  | 32 µg/mL (≈ 91.9 µM) | 16 µg/mL (≈ 45.9 µM) |  | 4 µg/mL (≈ 11.5 µM) |  | 1 µg/mL (≈ 2.87 µM) |  | 4 µg/mL (≈ 11.5 µM) |  |  | 1 µg/mL (≈ 2.87 µM) | 4 µg/mL (≈ 11.5 µM) |  |  |  |  |  |
| CC(=O)NC[C@H]1CN(c2cc(F)c(N3C[C@@H]4[C@H](C3)[C@H]4NC(=O)Nc3ccccc3)c(F)c2)C(=O)O1 | 2 µg/mL (≈ 4.12 µM) | > 64 µg/mL |  |  | 4 µg/mL (≈ 8.24 µM) | > 64 µg/mL | 1 µg/mL (≈ 2.06 µM) | 8 µg/mL (≈ 16.5 µM) | 2 µg/mL (≈ 4.12 µM) |  |  |  |  |  |  |  |  |  |
| CC(=O)NC[C@H]1CN(c2cc(F)c(N3C[C@@H]4[C@H](C3)[C@H]4C(=O)N(C)C)c(F)c2)C(=O)O1 | 2 µg/mL (≈ 4.73 µM) | > 64 µg/mL |  |  | 4 µg/mL (≈ 9.47 µM) | 64 µg/mL (≈ 152 µM) | 2 µg/mL (≈ 4.73 µM) | 4 µg/mL (≈ 9.47 µM) | 4 µg/mL (≈ 9.47 µM) |  |  |  |  |  |  |  |  |  |
| CC(=O)NC[C@H]1CN(c2cc(F)c(N3C[C@H]4C[C@H]4C3)c(F)c2)C(=O)O1 | 1 µg/mL (≈ 2.85 µM) | > 64 µg/mL |  |  | 2 µg/mL (≈ 5.69 µM) | 64 µg/mL (≈ 182 µM) | 0.5 µg/mL (≈ 1.42 µM) | 2 µg/mL (≈ 5.69 µM) | 2 µg/mL (≈ 5.69 µM) |  |  |  |  |  |  |  |  |  |
| CC(=O)NC[C@H]1CN(c2cc(F)c(N3C[C@@H]4[C@H](C3)[C@H]4C(=O)Nc3nccs3)c(F)c2)C(=O)O1 | 0.25 µg/mL (≈ 0.524 µM) |  |  |  | 1 µg/mL (≈ 2.09 µM) | > 64 µg/mL | 0.13 µg/mL (≈ 0.272 µM) | 2 µg/mL (≈ 4.19 µM) | 0.5 µg/mL (≈ 1.05 µM) |  |  |  |  |  |  |  |  |  |
| CC(=O)NC[C@H]1CN(c2cc(F)c(N3C[C@@H]4[C@H](C3)[C@H]4C(=O)NO)c(F)c2)C(=O)O1 | 2 µg/mL (≈ 4.87 µM) | > 64 µg/mL |  |  | 4 µg/mL (≈ 9.75 µM) | 32 µg/mL (≈ 78 µM) | 1 µg/mL (≈ 2.44 µM) | 4 µg/mL (≈ 9.75 µM) | 2 µg/mL (≈ 4.87 µM) |  |  |  |  |  |  |  |  |  |
| CC(=O)NC[C@H]1CN(c2cc(F)c(N3C[C@@H]4[C@H](C3)[C@H]4C(=O)NOCc3ccccc3)c(F)c2)C(=O)O1 | 1 µg/mL (≈ 2 µM) | > 64 µg/mL |  |  | 2 µg/mL (≈ 4 µM) | > 64 µg/mL | 1 µg/mL (≈ 2 µM) | 4 µg/mL (≈ 7.99 µM) | 2 µg/mL (≈ 4 µM) |  |  |  |  |  |  |  |  |  |
| CC(=O)NC[C@H]1CN(c2ccc(N3C[C@@H]4[C@H](C3)[C@H]4C(=O)O)c(F)c2)C(=O)O1 | 2 µg/mL (≈ 5.3 µM) | > 64 µg/mL |  |  | 4 µg/mL (≈ 10.6 µM) | 16 µg/mL (≈ 42.4 µM) | 4 µg/mL (≈ 10.6 µM) | 8 µg/mL (≈ 21.2 µM) | 4 µg/mL (≈ 10.6 µM) |  |  |  |  |  |  |  |  |  |
| N[C@@H]1[C@H]2CN(c3c(F)cc(N4C[C@H](CNC(=O)C(Cl)Cl)OC4=O)cc3F)C[C@@H]12 | 2 µg/mL (≈ 4.59 µM) |  |  |  | 2 µg/mL (≈ 4.59 µM) | 4 µg/mL (≈ 9.19 µM) | 0.5 µg/mL (≈ 1.15 µM) | 4 µg/mL (≈ 9.19 µM) | 2 µg/mL (≈ 4.59 µM) |  |  |  |  |  |  |  |  |  |
| COc1ccc(NC(=O)[C@H]2[C@@H]3CN(c4c(F)cc(N5C[C@H](CNC(C)=O)OC5=O)cc4F)C[C@@H]32)cn1 | 1 µg/mL (≈ 1.99 µM) |  |  |  | 2 µg/mL (≈ 3.99 µM) | > 64 µg/mL | 0.5 µg/mL (≈ 0.997 µM) | 2 µg/mL (≈ 3.99 µM) | 1 µg/mL (≈ 1.99 µM) |  |  |  |  |  |  |  |  |  |
| CC(=O)NC[C@H]1CN(c2cc(F)c(N3C[C@@H]4[C@@H](N)[C@@H]4C3)c(F)c2)C(=O)O1 (stereo in doubt; 18b) |  |  |  |  |  |  | 0.5 µg/mL (≈ 1.36 µM) |  |  |  |  |  | 4 µg/mL (≈ 10.9 µM) | 1 µg/mL (≈ 2.73 µM) | 8 µg/mL (≈ 21.8 µM) | 2 µg/mL (≈ 5.46 µM) | 32 µg/mL (≈ 87.3 µM) | 4 µg/mL (≈ 10.9 µM) |
